For assay [1], the species on record is Rattus norvegicus. Nature of the assay: Stimulation of levator ani muscle weight in castrated immature Sprague-Dawley rat at 3 mg/day. It is filed as functional. Put shortly:
(§1)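 Immature (~50 g) castrated male Sprague Dawley rats given oral doses once daily at 0.1, 0.3, 1, 3 mg/day. Ventral prostate and levator ani wet weights adjusted to body weight. % stimulation uses vehicle = 0% and testosterone-treated (1 mg/day) group = 100%; ED50 derived from the four-point dose series. n = 3/group.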

The test system of assay [2] is Rattus norvegicus. Nature of the assay: Stimulation of levator ani muscle weight in castrated Sprague-Dawley rat at 30 mg/kg. It is filed as functional. Put shortly: (§2)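 Mature (150–200 g) castrated male Sprague Dawley rats dosed by oral gavage once daily for 14 days in 20% cyclodextrin or 0.5% methylcellulose. Five-point doses: 0.3, 1, 3, 10, 30 mg/kg. Testosterone propionate reference given at 5 mg/kg s.c. in sesame oil. Ventral prostate and levator ani wet weights taken on day 15, adjusted to body weight. % stimulation uses vehicle = 0% and testosterone = 100%; ED50 derived from the doses. n = 3.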

For assay [3], the species on record is Rattus norvegicus. As to the kind of experiment: Inhibition of prostate weight in castrated immature male Sprague-Dawley rat at 2 mg/day relative to control. In kind it is functional, Prostate gland. The method in brief: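 Immature (~50 g) castrated male Sprague Dawley rats; test article orally at 2 mg/day once daily for 5 days, with testosterone propionate 0.1 mg/day s.c. in sesame oil. Ventral prostate wet weight taken on day 6 after CO2 euthanasia, adjusted to body weight. Inhibition given as % of testosterone-enhanced weight, vehicle group = 100% and testosterone-alone group = 0%. n = 3/group.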

For assay [4], the species on record is Rattus norvegicus. As to the kind of experiment: Stimulation of prostate weight in castrated immature Sprague-Dawley rat at 3 mg/day. In kind it is functional, Prostate gland. The method in brief: as §1
The test system of assay [5] is Rattus norvegicus. As to the kind of experiment: Stimulation of prostate weight in castrated Sprague-Dawley rat at 30 mg/kg. In kind it is functional, Prostate gland. Put shortly: as §2
The species named for assay [6] is Rattus norvegicus. Nature of the assay: Stimulation of prostate weight in castrated Sprague-Dawley rat. It is filed as functional. The following applies: Prostate gland. Put shortly: as §2
The subject of assay [7] is Rattus norvegicus. As to the kind of experiment: Inhibition of prostate weight in intact Sprague-Dawley rat at 30 mg/kg relative to control. It is filed as functional. To be noted: Prostate gland.
Assay [8] is filed under the species Rattus norvegicus. As to the kind of experiment: Stimulation of levator ani muscle weight in castrated Sprague-Dawley rat. It is filed as functional. Put shortly:
as §2

The species named for assay [9] is Rattus norvegicus. Nature of the assay: Stimulation of levator ani muscle weight in castrated immature Sprague-Dawley rat. It is filed as functional. Put shortly:
as §1

For assay [10], the species on record is Rattus norvegicus. Nature of the assay: Stimulation of prostate weight in castrated immature Sprague-Dawley rat. It is filed as functional, Prostate gland. The method in brief:
as §1

Assay [11] relates to Rattus norvegicus. Nature of the assay: Stimulation of prostate weight in castrated immature Sprague-Dawley rat at 2 mg/day, po after 5 days. It is filed as functional, Prostate gland. Put shortly: (§3)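 Immature (~50 g) castrated male Sprague Dawley rats dosed once daily for 5 days. Test article given p.o. at 2 mg/day in 20% cyclodextrin; testosterone propionate reference given at 1 mg/day s.c. in sesame oil. Ventral prostate and levator ani wet weights taken on day 6, adjusted to body weight. % stimulation uses vehicle = 0% and testosterone = 100%. n = 3/group.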

For assay [12], the system named is Rattus norvegicus. Nature of the assay: Stimulation of levator ani muscle weight in castrated immature Sprague-Dawley rat at 2 mg/day, po after 5 days. It is filed as functional. Put shortly: as §3
Assay [13] has as its system Rattus norvegicus. Nature of the assay: Stimulation of levator ani muscle weight in castrated immature Sprague-Dawley rat at 1 mg/day, sc. It is filed as functional.
For assay [14], the system named is Rattus norvegicus. Nature of the assay: Stimulation of prostate weight in castrated immature Sprague-Dawley rat at 1 mg/day, sc. In kind it is functional, Prostate gland.

Active and inactive are the calls of the source. The rule behind the calls is not given here. A value given as a limit tells only on which side of the number the result lay.

As a reminder, the Inhibition is the share of the control response that was lost under treatment. A lower Inhibition goes with a weak effect. Broadly, the inhibition in vivo is the share of the control response that was lost under treatment. For `C[C@]1(C(=O)Nc2ccc(C#N)c(C(F)(F)F)c2)CC(C(F)(F)F)=NN1`, the Activity stood at 49% in [1], 9% in assay [2], 29% in [4] and 4% in [5]. Moreover, the Inhibition in assay [3] came to 22%. The ED50 was over 30 mg/kg in assay [6], over 30 mg/kg in [8], 0.86 mg/day in [9] and 0.94 mg/day in assay [10]. At 30 mg/kg the inhibition in vivo in [7] was 25%.
In the case of `CC1(C(=O)Nc2ccc(C#N)c(C(F)(F)F)c2)CC(C(F)(F)F)=NN1` (stereo unspecified), the Activity is 25% in [5], 28% in assay [11] and 71% in assay [12]. Besides, the ED50 in [6] is over 30 mg/kg; in assay [8] it was 7.9 mg/kg. Further, the outcome in assay [7] was inactive.
In the case of `CCC1(C(=O)Nc2ccc(C#N)c(C(F)(F)F)c2)CC(C(F)(F)F)=NN1` (stereo unspecified), the Activity in [5] worked out at 19%; in assay [11], 24%; in assay [12], 67%. For the same molecule, the ED50 in assay [6] is over 30 mg/kg; in [8], 21 mg/kg.
As for `CCC(=O)O[C@H]1CC[C@H]2[C@@H]3CCC4=CC(=O)CC[C@]4(C)[C@H]3CC[C@]12C` [TESTOSTERONE PROPIONATE], the Activity in assay [13] and in assay [14] was 100% throughout. The ED50 in [6] stood at 0.25 mg/kg; in [8], 0.17 mg/kg; in assay [9] it was 0.1 mg/day; in assay [10] it was 0.1 mg/day.
The molecule `CCN1N=C(C(F)(F)F)C[C@]1(C)C(=O)Nc1ccc(C#N)c(C(F)(F)F)c1` yielded an Inhibition in [3] of under 10%. In addition, the ED50 in assay [9] is 0.45 mg/day; in assay [10] it was over 3 mg/day.
In [3], `CCO/C(=N\c1ccc(C#N)c(C(F)(F)F)c1)[C@]1(C)CC(C(F)(F)F)=NN1` had an Inhibition of 27%. Besides, the ED50 in [9] is on record as 0.86 mg/day; in [10] it was over 3 mg/day.
Molecule `C[C@](O)(CS(=O)(=O)c1ccc(F)cc1)C(=O)Nc1ccc(C#N)c(C(F)(F)F)c1` [(R)-BICALUTAMIDE] showed an Inhibition in assay [3] of 70%. In assay [7], this molecule had an inhibition in vivo at 30 mg/kg of 67%.
On to `CCc1c(NC(=O)C2(C)CC(C(F)(F)F)=NN2)ccc(C#N)c1C(F)(F)F` (stereo unspecified), for which the Activity is listed as 18% in assay [5], 14% in assay [11] and 88% in [12]. In addition, the figures for the ED50 in [6] and in assay [8] were over 30 mg/kg and 17 mg/kg, respectively.
With `C[C@@]1(C(=O)Nc2ccc(C#N)c(C(F)(F)F)c2)CC(C(F)(F)F)=NN1`, the Activity in assay [1] was 90%; in [2], 120%; in assay [4], 51%; in assay [5], 46%. In assay [3], this molecule had an Inhibition of 40%. Further, the ED50 in [6] was over 30 mg/kg; in assay [8], 3.8 mg/kg; in assay [9], 0.11 mg/day; in [10], 0.76 mg/day. In addition, the inhibition in vivo at 30 mg/kg in [7] is 33%.
For the molecule `CC(C)C(=O)Nc1ccc([N+](=O)[O-])c(C(F)(F)F)c1` [FLUTAMIDE], the inhibition in vivo at 30 mg/kg in assay [7] was 51%.

The values above are taken from ChEMBL document CHEMBL1148714, “Design, synthesis, and in vivo SAR of a novel series of pyrazolines as potent selective androgen receptor modulators” (2007).
